From PMC5434479 (Inorganic Chemistry, 2017)
Read-outs that look alike come from different tables or passages of the source.

Key:
[1] = system: human breast adenocarcinoma (MCF-7) cells; test: MTS antiproliferation assay, MCF-7 cells; type: cell-based; conditions: for IC50: read-out: IC50 ± SE
Summary of the method: (§1)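 Culture was at 37 °C, 5% CO2: A549 in RPMI 1640, MCF-7 and MRC-5 in DMEM, each with 10% FCS, 2 mM L-glutamine and penicillin/streptomycin. Seeding per 100 μL was 8 × 10^3 (A549, MCF-7) or 2 × 10^3 (MRC-5). Compound in DMSO was diluted 100-fold into wells (1% DMSO final), tested at several concentrations in triplicate for 72 h. MTS reagent was added for 4 h, then A490 read; IC50 calculated.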

[2] = system: human lung adenocarcinoma epithelial (A549) cells; test: MTS antiproliferation assay, A549 cells; type: cell-based; conditions: for IC50: read-out: IC50 ± SE
Summary of the method: as §1

[3] = system: human promyelocytic leukemia (HL60) cells; test: MTS antiproliferation assay, HL60 cells; type: cell-based; conditions: for IC50: read-out: IC50 ± SE; for cell viability: HL60, 1 μM; for cell viability / inhibition of HL60 cell proliferation (in words): 72 h; for inhibition of HL60 cell proliferation (in words): HL60, 10 μM
Summary of the method: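 HL60 cells were kept in RPMI 1640 with 10% FCS, 2 mM L-glutamine and penicillin/streptomycin at 37 °C, 5% CO2, and seeded at 3 × 10^4 per 100 μL. Compound predissolved in DMSO was diluted 100-fold into wells (1% DMSO final). Wells received 10 or 1 μM, or a concentration series, in triplicate for 72 h. MTS reagent was added for 4 h, then absorbance read at 490 nm. Screening data were averaged over three experiments; IC50 calculated.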

[4] = system: human fetal lung fibroblast (MRC-5) cells; test: MTS antiproliferation assay, MRC-5 healthy fibroblasts; type: cell-based; conditions: for IC50: read-out: IC50 ± SE; for times less toxic toward healthy fibroblasts (MRC-5) than toward HL60 and MCF-7: MRC-5 versus HL60 and MCF-7
Summary of the method: as §1

[5] = system: human telomeric i-motif sequence (hTeloC); test: FRET DNA-melting assay, hTeloC; type: binding; conditions: pH 5.5 and pH 6.0; for interaction in preliminary screening (in words): hTeloC i-motif 0.2 μM, 50 equiv (10 μM); for stabilization of telomeric i-motif, pH 6.0 versus pH 5.5 (in words): hTeloC
Summary of the method: (§2)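 FAM/TAMRA-labelled oligonucleotides were annealed in 10 mM sodium cacodylate with 100 mM NaCl. Buffer was pH 5.5 and 6.0 for hTeloC and pH 7.2 for hif-1α, hTeloG and duplex. Final DNA was 0.2 μM, with compound added at 1:10 by volume. DMSO-matched DNA controls ran in each run. Melting curves were recorded by real-time PCR machine, excitation 470 nm and detection 510 nm. Mean and SD of three experiments.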

[6] = system: G-quadruplex-forming sequence from the human telomere (hTeloG); test: FRET DNA-melting assay, hTeloG; type: binding; conditions: hTeloG G-quadruplex 0.2 μM, 50 equiv (10 μM), pH 7.2
Summary of the method: as §2

[7] = system: i-motif-forming sequence from the promoter region of the oncogene hif-1α; test: FRET DNA-melting assay, hif-1α i-motif; type: binding; conditions: hif-1α i-motif 0.2 μM, 50 equiv (10 μM), pH 7.2
Summary of the method: as §2

double-stranded DNA = test: FRET DNA-melting assay, double-stranded DNA; type: binding; conditions: double-stranded DNA 0.2 μM, 50 equiv (10 μM), pH 7.2
Summary of the method: as §2

MCF-7 cells = test: Cellular uptake, gold content by ICP-MS, MCF-7 cells; type: cell-based, human; conditions: MCF-7, 1 μM, 6 h
A549 cells = test: Cellular uptake, gold content by ICP-MS, A549 cells; type: cell-based, human; conditions: A549, 10 μM, 6 h
[8] = molecular target: MDM2–p53 interaction (human MDM2 protein, residues 17–125) (Homo sapiens, UniProt Q00987); test: Fluorescence polarization assay of MDM2–p53 interaction; type: binding; conditions: for disruption of MDM2–p53 interaction in screening (in words): 100 μM
Summary of the method: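 Compound in DMSO was added at 1:10. Positive control was wild-type p53 peptide (15–27) at 400 μM final, negative control DMSO, each in triplicate. Plates were incubated 30 min at room temperature and read by polarisation at 490/520 nm, with total fluorescence checked. IC50 came from log(inhibitor) versus response, variable slope.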

[9] = Reaction with glutathione monitored by 1H NMR; type: physicochemical; conditions: equimolar GSH (10 mM) in DMSO-d6, room temperature, 6 days
MDM2 = MDM2 (Homo sapiens, UniProt Q00987); test: STD NMR binding to MDM2; conditions: 13.5 μM MDM2, 500 μM compound, 1% DMSO-d6, 25 °C
Summary of the method: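 STD NMR at 800 MHz used a pseudo-2D sequence with spoil pulses. Protein was saturated by cascades of 49 ms Gaussian pulses, 1 ms apart, on-resonance at 0 ppm and off-resonance at 40 ppm. Saturation lasted 4 s for binding detection and 0.5 s for epitope mapping, 1024 scans each. Blank runs without protein were done. Epitope values were normalised to the most intense proton as 100%.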

Chain of MDM2–p53 interaction (human MDM2 protein, residues 17–125) (Q00987 17-125): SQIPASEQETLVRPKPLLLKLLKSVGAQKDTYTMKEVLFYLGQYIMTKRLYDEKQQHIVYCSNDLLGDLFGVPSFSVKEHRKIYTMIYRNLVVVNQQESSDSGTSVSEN
Chain of MDM2 (Q00987 whole entry): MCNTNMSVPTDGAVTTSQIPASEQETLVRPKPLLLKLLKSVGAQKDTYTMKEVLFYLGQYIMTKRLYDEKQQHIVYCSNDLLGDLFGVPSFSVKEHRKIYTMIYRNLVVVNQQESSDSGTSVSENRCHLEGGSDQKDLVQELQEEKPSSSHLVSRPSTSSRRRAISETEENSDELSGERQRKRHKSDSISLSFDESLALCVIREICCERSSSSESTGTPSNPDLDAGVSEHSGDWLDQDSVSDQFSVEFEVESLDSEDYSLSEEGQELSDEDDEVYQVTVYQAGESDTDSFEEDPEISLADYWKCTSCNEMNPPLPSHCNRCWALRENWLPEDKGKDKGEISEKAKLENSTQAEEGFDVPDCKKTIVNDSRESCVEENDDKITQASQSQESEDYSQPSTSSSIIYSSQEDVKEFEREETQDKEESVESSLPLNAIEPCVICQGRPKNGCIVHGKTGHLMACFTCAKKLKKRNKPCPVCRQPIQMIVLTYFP

IC50 ([1]; MCF-7, 72 h incubation, MTS)	IC50 ([2]; A549, 72 h incubation, MTS)	IC50 ([3]; HL60, 72 h incubation, MTS)	cell uptake (in words) (MCF-7 cells)	cell uptake (in words) (A549 cells)	Compound	IC50 ([4]; MRC-5, 72 h incubation, MTS)	interaction in preliminary screening (in words) [5]	interaction in preliminary screening (in words) [6]	interaction in preliminary screening (in words) [7]	cell viability [3]	inhibition of HL60 cell proliferation (in words) [3]	stabilization of telomeric i-motif, pH 6.0 versus pH 5.5 (in words) [5]	disruption of MDM2–p53 interaction in screening (in words) [8]	times less toxic toward healthy fibroblasts (MRC-5) than toward HL60 and MCF-7 [4]	further results
					Nc1nc2nc[nH]c2c(=S)[nH]1 [Compound 6-TG, 6-thioguanine, reference compound]										IC50 ([1]; Homo sapiens, MCF7, 72 h): 0.42 ± 0.13 µM; IC50 ([2]; Homo sapiens, A549, 72 h): > 50 µM; IC50 ([3]; Homo sapiens, HL-60, 72 h): 0.98 ± 0.07 µM; IC50 ([4]; Homo sapiens, MRC5, 72 h): > 50 µM; IC50 ± SE ([4]; MRC-5, 72 h incubation, MTS): nontoxic
0.78 ± 0.11 µM	29 ± 1.8 µM	0.9 ± 0.22 µM			(C^N^pz^N)Au(6-thioguanine) [Compound 4]	4.3 ± 0.7 µM	did not show any interaction	did not show any interaction	did not show any interaction	60%	completely inhibited cell proliferation				interaction in preliminary screening (in words) (double-stranded DNA): did not show any interaction
7.9 ± 0.13 µM	> 50 µM	4.05 ± 0.43 µM	poorly taken up	poorly taken up	[(C^N^pz^N)Au(1,3,7,9-tetramethylxanthin-8-ylidene)]BF4 [Compound 3]	17.6 ± 1.9 µM	good interactions	good interactions	good interactions	nontoxic	completely inhibited cell proliferation	does not show any particular difference	only compounds 1 and 2 appeared to disrupt	2–4	
0.56 ± 0.02 µM	7.8 ± 1.3 µM	0.31 ± 0.15 µM	highest concentrations	much higher uptake	[(C^N^pz^N)Au(1,3-dimethylbenzimidazol-2-ylidene)]PF6 [Compound 2]	1.4 ± 0.4 µM	good interactions	good interactions	good interactions	22%	completely inhibited cell proliferation	stabilize the telomeric i-motif structure at pH 6.0 more efficiently than at pH 5.5	appeared to disrupt the MDM2–p53 interaction	2–4	intracellular gold concentration, times higher than that of 1 (A549 cells): ~4; intracellular gold concentration, times higher than that of 3 (A549 cells): ~11; IC50 ([8]; 10 nM HDM2 and tagged peptide, pH 7.4): 31.1 ± 1.1 µM; times more potent than 3 ([1]; MCF-7, ratio of IC50 values): up to 14; times more toxic than (benzimidazolylidene)AuCl ([1]; MCF-7, comparator value ref 44): more than 10; times more toxic than cisplatin ([2]; A549, ratio of IC50 values): 4; toxicity relative to (benzimidazolylidene)AuCl ([2]; A549, comparator value ref 25b): more than twice as toxic; stability toward GSH [9]: high stability; binding to MDM2 in solution (in words) (MDM2): clearly confirmed the binding

Compound	IC50 ([1]; MCF-7, 72 h incubation, MTS)	IC50 ([2]; A549, 72 h incubation, MTS)	IC50 ([3]; HL60, 72 h incubation, MTS)	cell uptake (in words) (MCF-7 cells)	cell uptake (in words) (A549 cells)	IC50 ([4]; MRC-5, 72 h incubation, MTS)	interaction in preliminary screening (in words) [5]	interaction in preliminary screening (in words) [6]	interaction in preliminary screening (in words) [7]	cell viability [3]	inhibition of HL60 cell proliferation (in words) [3]	stabilization of telomeric i-motif, pH 6.0 versus pH 5.5 (in words) [5]	disruption of MDM2–p53 interaction in screening (in words) [8]	times less toxic toward healthy fibroblasts (MRC-5) than toward HL60 and MCF-7 [4]	further results
N.N.[Cl][Pt][Cl] [cisplatin, cis-diamminedichloroplatinum(II), reference compound]	21.2 ± 3.9 µM	33.7 ± 3.7 µM	3.7 ± 0.25 µM			10.7 ± 3 µM									
